Measured values as given in ChEMBL document CHEMBL4118127, “Structure activity relationship studies on rhodanines and derived enethiol inhibitors of metallo-β-lactamases” (Bioorg Med Chem, 2018).
Activity calls are given as the source filed them.

Legend:
[1] = target: Beta-lactamase (Escherichia coli K-12) (UniProt P00811); assay: Inhibition of recombinant Escherichia coli AmpC assessed as residual activity at 200 uM using FC5 as substrate preincubated at 10 to 300 mins followed by substrate addition
[2] = target: Beta-lactamase OXA-10 (Pseudomonas aeruginosa) (UniProt P14489); assay: Inhibition of recombinant Pseudomonas aeruginosa OXA-10 using FC5 as substrate assessed as residual activity at 200 uM
[3] = system: Bacteria; assay: Inhibition of recombinant bacterial IMP1 expressed in Escherichia coli BL21 (DE3) cells at 100 uM using FC4-FC5 as substrate by fluorescence-based assay
[4] = system: Bacteria; assay: Inhibition of recombinant full-length bacterial His6-tagged SPM1 (29 to 276 residues) expressed in Escherichia coli BL21 (DE3) cells at 100 uM using FC4-FC5 as substrate by fluorescence-based assay
[5] = system: Bacteria; assay: Inhibition of recombinant bacterial NDM1 expressed in Escherichia coli BL21 (DE3) cells at 100 uM using FC5 as fluorogenic reporter substrate preincubated at 10 to 300 mins followed by substrate addition
[6] = target: Metallo-beta-lactamase type 2 (Aeromonas hydrophila) (UniProt P26918); assay: Inhibition of Aeromonas hydrophila CphA at 100 uM using fluorogenic cephalosporin as substrate
[7] = target: T1, Metallo-beta-lactamase type 2 (Bacillus cereus) (UniProt P04190); assay: Inhibition of recombinant bacterial BC2 expressed in Escherichia coli BL21 (DE3) cells at 100 uM using FC4-FC5 as substrate by fluorescence-based assay
T1 sequence (whole entry): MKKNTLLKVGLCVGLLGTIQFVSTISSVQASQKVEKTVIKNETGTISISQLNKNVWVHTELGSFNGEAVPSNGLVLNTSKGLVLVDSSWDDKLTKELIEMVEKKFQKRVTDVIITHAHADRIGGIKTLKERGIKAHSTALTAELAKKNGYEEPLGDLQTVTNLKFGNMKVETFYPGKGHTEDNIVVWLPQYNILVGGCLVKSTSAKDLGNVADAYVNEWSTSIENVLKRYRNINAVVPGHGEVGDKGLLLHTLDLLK

[8] = system: Bacteria; assay: Inhibition of recombinant full-length bacterial His6-tagged VIM2 (27 to 266 residues) expressed in Escherichia coli BL21 (DE3) cells at 100 uM using FC4-FC5 as substrate by fluorescence-based assay
[9] = target: Beta-lactamase TEM (Bacteria) (UniProt P62593); assay: Inhibition of recombinant N-terminal His-tagged Escherichia coli TEM1 (24 to 286 residues) expressed in Escherichia coli BL21(DE3) at 200 uM using FC5 as substrate
[10] = system: Bacteria; assay: Inhibition of recombinant bacterial IMP1 expressed in Escherichia coli BL21 (DE3) cells using FC4-FC5 as substrate assessed as residual activity at 100 uM by fluorescence-based assay
How it was run: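 IMP-1 was incubated with inhibitor for 10 min before substrate was added. Residual activity was calculated from the initial rate of FC5 hydrolysis.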

[11] = system: Bacteria; assay: Inhibition of recombinant full-length bacterial His6-tagged VIM2 (27 to 266 residues) expressed in Escherichia coli BL21 (DE3) cells using FC4-FC5 as substrate assessed as residual activity at 100 uM by fluorescence-based assay
[12] = target: Beta-lactamase OXA-10 (Pseudomonas aeruginosa) (UniProt P14489); assay: Inhibition of recombinant Pseudomonas aeruginosa OXA-10 at 200 uM using FC5 as substrate
[13] = target: Beta-lactamase CTX-M (Escherichia coli) (UniProt Q9EXV5); assay: Inhibition of recombinant Escherichia coli EO516 N-terminal His6-tagged CTX-M using FC5 as substrate at 200 uM preincubated at 10 to 300 mins followed by substrate addition
[14] = target: Beta-lactamase (Escherichia coli K-12) (UniProt P00811); assay: Inhibition of recombinant Escherichia coli AmpC at 200 uM using FC5 as substrate preincubated at 10 to 300 mins followed by substrate addition
[15] = target: Beta-lactamase TEM (Bacteria) (UniProt P62593); assay: Inhibition of recombinant N-terminal His-tagged Escherichia coli TEM1 (24 to 286 residues) expressed in Escherichia coli BL21(DE3) using FC5 as substrate assessed as residual activity at 200 uM

Beta-lactamase (Escherichia coli K-12), sequence (P00811 whole entry, the tested form may be a part): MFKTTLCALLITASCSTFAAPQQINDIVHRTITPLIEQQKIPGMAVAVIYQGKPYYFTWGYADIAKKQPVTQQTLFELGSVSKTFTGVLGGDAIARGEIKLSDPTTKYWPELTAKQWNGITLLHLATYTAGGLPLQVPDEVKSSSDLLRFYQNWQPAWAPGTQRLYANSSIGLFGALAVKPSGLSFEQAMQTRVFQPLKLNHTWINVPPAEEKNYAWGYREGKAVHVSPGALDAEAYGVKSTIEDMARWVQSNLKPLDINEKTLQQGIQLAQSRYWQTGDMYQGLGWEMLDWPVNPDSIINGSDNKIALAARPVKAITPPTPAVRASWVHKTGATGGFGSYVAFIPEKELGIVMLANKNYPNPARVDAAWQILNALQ
Beta-lactamase TEM (Bacteria), sequence (P62593 whole entry, the tested form may be a part): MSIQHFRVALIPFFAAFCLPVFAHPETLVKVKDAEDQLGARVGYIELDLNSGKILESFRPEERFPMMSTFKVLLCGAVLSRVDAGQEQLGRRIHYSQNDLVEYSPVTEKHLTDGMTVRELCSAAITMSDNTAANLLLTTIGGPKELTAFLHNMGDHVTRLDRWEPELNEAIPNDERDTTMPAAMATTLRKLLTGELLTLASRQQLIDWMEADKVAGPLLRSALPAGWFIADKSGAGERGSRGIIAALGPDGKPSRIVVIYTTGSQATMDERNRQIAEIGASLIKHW
Beta-lactamase OXA-10 (Pseudomonas aeruginosa), sequence (P14489 whole entry): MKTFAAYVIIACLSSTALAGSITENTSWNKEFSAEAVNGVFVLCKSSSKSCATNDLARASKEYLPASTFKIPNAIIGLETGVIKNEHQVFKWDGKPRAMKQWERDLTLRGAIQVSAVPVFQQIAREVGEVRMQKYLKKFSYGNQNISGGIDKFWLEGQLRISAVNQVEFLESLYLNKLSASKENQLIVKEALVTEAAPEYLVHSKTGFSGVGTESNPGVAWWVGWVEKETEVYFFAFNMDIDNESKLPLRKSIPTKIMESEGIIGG
Metallo-beta-lactamase type 2 (Aeromonas hydrophila), sequence (P26918 whole entry): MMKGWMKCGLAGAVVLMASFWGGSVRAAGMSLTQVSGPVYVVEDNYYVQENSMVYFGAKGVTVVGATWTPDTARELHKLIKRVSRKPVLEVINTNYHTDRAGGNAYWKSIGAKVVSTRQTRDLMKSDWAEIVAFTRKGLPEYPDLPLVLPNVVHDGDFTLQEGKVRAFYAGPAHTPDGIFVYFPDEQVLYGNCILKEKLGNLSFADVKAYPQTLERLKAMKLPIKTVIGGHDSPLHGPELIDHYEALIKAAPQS

Compound | inhibition [9] | inhibition [12] | inhibition [13] | inhibition [14] | Activity [10] | Activity [11] | other results
CN1CCN(NC(=O)CN2C(=O)/C(=C/c3c4ccccc4cc4ccccc34)SC2=S)CC1 |  |  |  |  |  |  | Activity [1]: 1%; Activity [2]: 41%
O=C(O)C(O)Cc1ccccc1 (configuration not stated) |  |  |  |  |  |  | inhibition [3]: inactive; inhibition [4]: inactive; inhibition [5]: inactive; inhibition [6]: inactive; inhibition [7]: inactive; inhibition [8]: inactive
O=C(O)/C(S)=C/c1c2ccccc2cc2ccccc12 |  |  |  |  |  |  | Activity [15]: 40%
O=C(O)C(O)c1ccccc1 (configuration not stated) |  |  |  |  |  |  | inhibition [3]: inactive; inhibition [4]: inactive; inhibition [5]: inactive; inhibition [6]: inactive; inhibition [7]: inactive; inhibition [8]: inactive
O=P(O)(O)C(O)c1ccc(Br)cc1F (configuration not stated) | inactive | inactive | inactive | inactive | 100% | 100% | 
O=P(O)(O)C(S)c1ccc(Br)cc1F (configuration not stated) | inactive | inactive | inactive | inactive | 100% | 100% | 

Now from value to compound, other results behind:

inhibition [9] | inhibition [12] | inhibition [13] | inhibition [14] | Compound | Activity [10] | Activity [11] | other results
inactive | inactive | inactive | inactive | O=C(O)/C(O)=C/c1ccc(F)cc1 | 100% | 100% | 
inactive | inactive | inactive | inactive | CC1=N/C(=C\c2ccc(F)cc2)C(=O)O1 | 100% | 100% | 
inactive | inactive | inactive | inactive | O=C(O)/C(S)=C/c1ccccc1Cc1ccc2ccccc2c1 |  |  | 
inactive | inactive | inactive | inactive | Cc1ccc(/C=C(\S)C(=O)O)cc1 |  |  | 
